Test results taken from ChEMBL document CHEMBL1127630, “New dual inhibitors of neutral endopeptidase and angiotensin-converting enzyme: rational design, bioavailability, and pharmacological responses in experimental hypertension” (J Med Chem, 1994).
Values belong to the molecule of their own block, whether it stands above or below them.

What was measured:
[1] = target: T1, Angiotensin-converting enzyme (Mus musculus, UniProt P09470); assay: Inhibitory potency against angiotensin converting enzyme by displacement of [3H]trandolaprilate binding in mouse lung
T1 sequence (P09470 whole entry): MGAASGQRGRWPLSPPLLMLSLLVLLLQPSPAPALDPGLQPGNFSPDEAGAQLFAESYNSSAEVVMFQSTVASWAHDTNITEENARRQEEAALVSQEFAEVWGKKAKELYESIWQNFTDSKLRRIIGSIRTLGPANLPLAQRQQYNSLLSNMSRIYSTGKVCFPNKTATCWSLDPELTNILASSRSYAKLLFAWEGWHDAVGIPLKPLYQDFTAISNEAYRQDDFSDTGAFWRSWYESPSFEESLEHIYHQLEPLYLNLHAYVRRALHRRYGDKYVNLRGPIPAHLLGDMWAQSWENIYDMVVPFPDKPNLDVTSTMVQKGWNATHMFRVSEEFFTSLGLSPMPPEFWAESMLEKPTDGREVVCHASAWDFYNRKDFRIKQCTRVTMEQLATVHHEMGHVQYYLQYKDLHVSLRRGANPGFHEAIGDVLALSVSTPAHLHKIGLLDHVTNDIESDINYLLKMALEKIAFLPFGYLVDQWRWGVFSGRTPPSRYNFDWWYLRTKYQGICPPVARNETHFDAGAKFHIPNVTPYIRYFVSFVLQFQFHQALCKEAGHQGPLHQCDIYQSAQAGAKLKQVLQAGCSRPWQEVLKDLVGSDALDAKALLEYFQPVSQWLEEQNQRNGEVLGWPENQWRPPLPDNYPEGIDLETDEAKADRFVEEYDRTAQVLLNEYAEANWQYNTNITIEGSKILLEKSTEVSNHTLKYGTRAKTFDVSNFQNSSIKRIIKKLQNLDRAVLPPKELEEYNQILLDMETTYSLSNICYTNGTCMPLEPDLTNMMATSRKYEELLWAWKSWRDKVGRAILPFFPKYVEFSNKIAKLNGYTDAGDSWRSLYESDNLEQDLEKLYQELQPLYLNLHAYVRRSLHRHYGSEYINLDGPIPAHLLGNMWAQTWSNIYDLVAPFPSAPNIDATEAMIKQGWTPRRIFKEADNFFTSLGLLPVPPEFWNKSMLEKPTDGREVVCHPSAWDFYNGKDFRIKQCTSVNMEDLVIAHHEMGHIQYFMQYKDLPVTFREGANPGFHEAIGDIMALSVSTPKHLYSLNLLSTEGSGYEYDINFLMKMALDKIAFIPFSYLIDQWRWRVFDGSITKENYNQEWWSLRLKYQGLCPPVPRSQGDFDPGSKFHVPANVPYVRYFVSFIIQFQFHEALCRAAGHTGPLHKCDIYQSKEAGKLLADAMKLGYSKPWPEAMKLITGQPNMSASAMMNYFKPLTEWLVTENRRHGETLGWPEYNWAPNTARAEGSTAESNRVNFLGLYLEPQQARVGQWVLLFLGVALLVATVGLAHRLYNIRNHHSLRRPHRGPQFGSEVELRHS

[2] = target: T2, Angiotensin-converting enzyme (Mus musculus) (UniProt P09470); assay: In vivo inhibition of lung ACE was observed at 30 min after oral administration of the compound; type: organism-based; set-up: concentration or dose not given beside the values
T2 sequence (whole entry): T1 sequence (P09470 whole entry)

Mus musculus = assay: In vivo inhibition of lung ACE was observed at 60 min after oral administration; type: functional; set-up: concentration or dose not given beside the values
[3] = target: T2, Angiotensin-converting enzyme (Mus musculus); assay: In vivo inhibition of lung ACE was observed at 120 min after oral administration of the compound; type: functional, organism-based; set-up: concentration or dose not given beside the values
[4] = target: T2, Angiotensin-converting enzyme (Mus musculus); assay: In vivo inhibition of lung ACE was observed at 240 min after oral administration of the compound; type: functional, organism-based; set-up: concentration or dose not given beside the values
[5] = target: T3, Neprilysin (Mus musculus) (UniProt Q61391); assay: Inhibition of Neutral Endopeptidase activity was measured by using the displacement of [3H]HACBOGly from mouse kidney after 16h oral administration; set-up: scale not given: the % may be the effect or the level left
T3 sequence (whole entry): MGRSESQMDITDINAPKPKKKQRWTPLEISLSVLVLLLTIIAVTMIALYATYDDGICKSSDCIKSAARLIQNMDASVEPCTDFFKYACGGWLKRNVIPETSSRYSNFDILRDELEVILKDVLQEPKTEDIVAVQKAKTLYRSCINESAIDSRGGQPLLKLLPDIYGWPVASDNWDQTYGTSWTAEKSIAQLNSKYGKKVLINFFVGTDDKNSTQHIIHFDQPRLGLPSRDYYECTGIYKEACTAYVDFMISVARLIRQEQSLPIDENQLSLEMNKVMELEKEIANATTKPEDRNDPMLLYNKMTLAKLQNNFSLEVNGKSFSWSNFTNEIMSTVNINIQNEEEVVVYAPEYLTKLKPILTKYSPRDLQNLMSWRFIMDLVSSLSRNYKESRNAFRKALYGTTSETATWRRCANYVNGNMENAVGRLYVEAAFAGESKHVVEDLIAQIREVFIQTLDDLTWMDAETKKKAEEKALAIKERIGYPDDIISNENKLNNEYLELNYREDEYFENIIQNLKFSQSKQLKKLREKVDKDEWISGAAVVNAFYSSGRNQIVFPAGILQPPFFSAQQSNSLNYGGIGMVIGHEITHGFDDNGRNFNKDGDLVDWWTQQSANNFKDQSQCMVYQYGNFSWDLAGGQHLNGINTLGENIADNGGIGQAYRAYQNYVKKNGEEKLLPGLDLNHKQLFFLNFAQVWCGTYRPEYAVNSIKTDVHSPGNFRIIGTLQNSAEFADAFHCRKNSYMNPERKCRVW
How it was run: (§1)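 Mice dosed orally at 2.6 X 10-6 mol/kg in 10% ethanol/10% cremophor/80% water. [3H]HACBOGly (1 uCi) injected iv at intervals after dosing. Kidneys taken 15 min later, homogenized in 50 mM Tris-HCl pH 7.4 at 4 °C and filtered, radioactivity counted. Inhibition expressed as percent displacement versus control. Nonspecific binding defined with coinjected retrothiorphan (10.000 eq).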

[6] = target: T3, Neprilysin (Mus musculus); assay: Inhibition of Neutral Endopeptidase activity was measured by using the displacement of [3H]-HACBOGly from mouse kidney after 1 hr oral administration; set-up: scale not given: the % may be the effect or the level left; how it was run: as §1
[7] = target: T3, Neprilysin (Mus musculus); assay: Inhibition of Neutral Endopeptidase activity was measured by using the displacement of [3H]HACBOGly from mouse kidney after 2 hr oral administration; set-up: scale not given: the % may be the effect or the level left; how it was run: as §1
[8] = target: T3, Neprilysin (Mus musculus); assay: Inhibition of Neutral Endopeptidase activity was measured by using the displacement of [3H]HACBOGly from mouse kidney after 4 hr oral administration; set-up: scale not given: the % may be the effect or the level left; how it was run: as §1
[9] = target: T3, Neprilysin (Mus musculus); assay: Inhibition of Neutral Endopeptidase activity was measured by using the displacement of [3H]HACBOGly from mouse kidney after 8 hr oral administration; set-up: scale not given: the % may be the effect or the level left; how it was run: as §1
[10] = target: T2, Angiotensin-converting enzyme (Mus musculus); assay: Inhibition of lung Angiotensin Converting Enzyme (ACE) in mouse at a dose of 2.6*10e-5 mol/kg after 20 min oral administration
How it was run: (§2)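 Prescreen in mice: single oral dose of 2.6 X 10-5 mol/kg of prodrug (thioacetyl and benzyl ester protected, tested as stereoisomer mixtures). Inhibition of binding of a tritiated ACE probe to lung measured 20 and 60 min after dosing. Mean ± SEM of three experiments, three mice each.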

[11] = target: T2, Angiotensin-converting enzyme (Mus musculus); assay: In vivo inhibition of lung Angiotensin Converting Enzyme (ACE) in mouse at a dose of 2.6*10e-5 mol/kg after 60 min oral administration; type: functional, organism-based; how it was run: as §2

SMILES: CC(c1ccc(O)cc1)C(CS)C(=O)NC(Cc1ccc(O)cc1)C(=O)O (configuration not stated)
IC50 [1]: 0.0079 µM

SMILES: CC(c1ccccc1)C(CSC(=O)c1ccccc1)C(=O)N[C@@H](C)C(=O)O (some centres not stated)
Control [2]: 75% | Control (Mus musculus): 66% | Control [3]: 44% | Control [4]: 32% | Control [5]: 12% | Control [6]: 100% | Control [7]: 100% | Control [8]: 100% | Control [9]: 93%

SMILES: CC(=O)SCC(C(=O)N[C@@H](C)C(=O)O)C(C)c1ccccc1 (some centres not stated)
Control [2]: 31% | Control (Mus musculus): 29% | Control [3]: 18% | Control [4]: 16%

SMILES: COc1cc(C(C)C(CS)C(=O)NC(Cc2ccc(O)cc2)C(=O)O)ccc1O (configuration not stated)
IC50 [1]: 0.014 µM

SMILES: CCCC[C@H](NC(=O)C(CSC(C)=O)C(C)c1ccccc1)C(=O)OCc1ccccc1 (some centres not stated)
inhibition [10]: 34% | inhibition [11]: 41%

SMILES: CC(c1ccccc1)C(CSC(=O)C12CC3CC(CC(C3)C1)C2)C(=O)N[C@@H](C)C(=O)OCc1ccccc1 (some centres not stated)
Control [2]: 41% | Control (Mus musculus): 34% | Control [3]: 42% | Control [4]: 16%

SMILES: CC(c1ccccc1)C(CSC(=O)C12CC3CC(CC(C3)C1)C2)C(=O)N[C@@H](C)C(=O)O (some centres not stated)
Control [2]: 40% | Control (Mus musculus): 39% | Control [3]: 36% | Control [4]: 35%

SMILES: CC(=O)Oc1ccc(C[C@H](NC(=O)C(CSC(C)=O)C(C)c2ccc(F)cc2)C(=O)OCc2ccccc2)cc1 (some centres not stated)
inhibition [10]: 36% | inhibition [11]: 11%

SMILES: O=C(NC(Cc1ccc(O)cc1)C(=O)O)C(CS)Cc1ccccc1 (configuration not stated)
IC50 [1]: 0.025 µM

SMILES: CC(NC(=O)C(CS)C(C)c1ccc(F)cc1)C(=O)O (configuration not stated)
IC50 [1]: 0.01 µM

SMILES: CC(=O)Oc1ccc(C[C@H](NC(=O)C(CSC(C)=O)C(C)c2ccccc2)C(=O)OCc2ccccc2)cc1 (some centres not stated)
inhibition [10]: 25% | inhibition [11]: 28%

SMILES: COc1ccc(C(C)C(CS)C(=O)NC(Cc2ccc(O)cc2)C(=O)O)cc1 (configuration not stated)
IC50 [1]: 0.0036 µM

SMILES: CCC[C@H](NC(=O)C(CSC(=O)c1ccccc1)C(C)c1ccccc1)C(=O)O (some centres not stated)
Control [2]: 69% | Control (Mus musculus): 52% | Control [3]: 49% | Control [4]: 41% | Control [6]: 70% | Control [7]: 55% | Control [8]: 46%

SMILES: CC(c1ccc(F)c(F)c1)C(CS)C(=O)NC(Cc1ccc(O)cc1)C(=O)O (configuration not stated)
IC50 [1]: 0.0045 µM

Next, values leading:

IC50 [1]: 0.0054 µM
SMILES: CCC(NC(=O)C(CS)C(C)c1ccccc1)C(=O)O (configuration not stated)

Ki [1]: 0.01 µM
SMILES: C[C@H](c1ccccc1)[C@@H](CS)C(=O)N[C@@H](Cc1ccccc1)C(=O)O

Ki [1]: 0.015 µM
SMILES: C[C@@H](c1ccccc1)[C@@H](CS)C(=O)N[C@@H](Cc1ccccc1)C(=O)O (stereo in doubt; 48b)

IC50 [1]: 0.032 µM
SMILES: CC(c1ccccc1)C(CS)C(=O)NCC(=O)O (configuration not stated)

IC50 [1]: 0.02 µM
SMILES: CC(c1ccccc1)C(CS)C(=O)N[C@@H](C)C(=O)O (some centres not stated)

Ki [1]: 0.016 µM
SMILES: C[C@H](NC(=O)[C@H](CS)[C@@H](C)c1ccccc1)C(=O)O (stereo in doubt; 44b)

IC50 [1]: 0.004 µM
SMILES: CCCC(NC(=O)C(CS)C(C)c1ccccc1)C(=O)O (configuration not stated)
